Tests used:
[1] = Cytotoxicity against human neutrophil assessed as cell survival at 0.1 uM after 24 hrs by annexin V-FITC/propidium iodide staining-based flow cytometric analysis
Outline: (§1)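 Freshly isolated human blood neutrophils (Ficoll-Hypaque, healthy-donor buffy coats) at 2 x 10^6 cells/mL in supplemented RPMI. Cultured 24 h at 37 °C, 5% CO2, with or without compound. Annexin V-FITC/PI flow cytometry on 1 x 10^4 cells. Early apoptotic = annexin V+/PI−, late apoptotic/necrotic = V+/PI+, viable = V−/PI−. Mean ± SEM, n=3.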

[2] = Induction of apoptosis in human neutrophil at 0.1 uM after 24 hrs by annexin V-FITC/propidium iodide staining-based flow cytometric analysis; format: cell-based; outline: as §1
D(1A) dopamine receptor = D(1A) dopamine receptor (Rattus norvegicus, UniProt P18901); test: Displacement of [3H]-SCH 23390 from dopamine D1 receptor in rat striatal membranes after 1 hr by liquid scintillation counting analysis; format: cell membranes, Membrane
Sequence of D(1A) dopamine receptor (P18901 whole entry): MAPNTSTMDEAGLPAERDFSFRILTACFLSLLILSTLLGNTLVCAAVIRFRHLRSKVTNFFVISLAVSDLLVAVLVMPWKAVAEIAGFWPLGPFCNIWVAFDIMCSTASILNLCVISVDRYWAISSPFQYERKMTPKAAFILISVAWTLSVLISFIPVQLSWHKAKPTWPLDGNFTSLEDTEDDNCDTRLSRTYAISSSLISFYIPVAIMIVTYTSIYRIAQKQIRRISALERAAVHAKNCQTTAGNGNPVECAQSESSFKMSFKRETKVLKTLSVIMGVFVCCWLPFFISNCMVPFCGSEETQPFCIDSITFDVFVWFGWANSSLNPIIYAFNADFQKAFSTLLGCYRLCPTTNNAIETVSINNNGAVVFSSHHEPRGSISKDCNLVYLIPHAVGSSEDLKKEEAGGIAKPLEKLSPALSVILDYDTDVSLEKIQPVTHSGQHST
Outline: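 Striatal membranes washed twice by centrifugation at 20000g in Tris-HCl (50 mM, pH 7.4), then resuspended in Tris with 5 mM MgSO4, 0.5 mM EDTA and 0.02% ascorbate. 100 µg protein incubated 1 h at 25 °C with 0.25 nM [3H]SCH 23390. Nonspecific binding defined with 30 µM SK&F 38393. Filtered on GF/B, scintillation counted. Mean ± SEM of 3-5 experiments.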

D(2) dopamine receptor = D(2) dopamine receptor (Rattus norvegicus, UniProt P61169); test: Displacement of [3H]-raclopride from dopamine D2 receptor in rat striatal membranes after 1 hr by liquid scintillation counting analysis; format: cell membranes, Membrane
Sequence of D(2) dopamine receptor (P61169 whole entry): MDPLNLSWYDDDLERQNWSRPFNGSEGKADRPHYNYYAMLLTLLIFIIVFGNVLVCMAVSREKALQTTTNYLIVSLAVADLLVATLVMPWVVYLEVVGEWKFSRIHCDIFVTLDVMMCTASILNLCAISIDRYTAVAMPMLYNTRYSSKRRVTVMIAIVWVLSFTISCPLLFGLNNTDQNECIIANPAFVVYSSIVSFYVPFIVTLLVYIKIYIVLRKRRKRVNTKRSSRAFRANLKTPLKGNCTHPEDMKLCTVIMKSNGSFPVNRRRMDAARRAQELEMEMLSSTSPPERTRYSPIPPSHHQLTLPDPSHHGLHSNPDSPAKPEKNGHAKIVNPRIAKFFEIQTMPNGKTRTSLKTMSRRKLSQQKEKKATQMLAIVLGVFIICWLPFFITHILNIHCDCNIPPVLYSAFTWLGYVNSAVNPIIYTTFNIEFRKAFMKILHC
Outline: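 200 µg protein incubated 1 h at 25 °C with 0.5 nM [3H]raclopride. Nonspecific binding defined with 50 µM apomorphine. GF/B filtration, scintillation counting. Mean ± SEM of 3-5 experiments.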

[3] = Cytotoxicity against human neutrophil assessed as cell viability at 0.1 uM after 24 hrs by MTT assay; format: cell-based
Outline: (§2)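 Human peripheral blood neutrophils isolated from healthy-donor buffy coats by Ficoll-Hypaque, plated at 2 x 10^5 cells/mL in RPMI. Concentrations chosen from D2 Ki. Incubated 24 h at 37 °C, 5% CO2. MTT (1 mg/mL solution) added for 60 min, formazan dissolved in DMSO, absorbance read at 570/630 nm. Mean ± SEM, n=3.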

Rattus norvegicus = species on record: Rattus norvegicus; test: Selectivity ratio of Ki for dopamine D1 receptor in rat striatal membranes to Ki for dopamine D2 receptor in rat striatal membranes; format: cell membranes; settings: Membrane
Outline: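 Ratio Ki(D1)/Ki(D2) from striatal membrane displacement assays: [3H]SCH 23390 at 0.25 nM (D1) and [3H]raclopride at 0.5 nM (D2), each incubated 1 h at 25 °C, with filtration and scintillation counting. Ki data are from 3-5 experiments.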

[4] = Cytotoxicity against human neutrophil assessed as cell viability at 10 uM after 24 hrs by MTT assay; format: cell-based; outline: as §2
[5] = Cytotoxicity against human neutrophil assessed as cell viability at 3 uM after 24 hrs by MTT assay; format: cell-based; outline: as §2
[6] = Cytotoxicity against human neutrophil assessed as cell viability at 0.3 uM after 24 hrs by MTT assay; format: cell-based; outline: as §2
[7] = Cytotoxicity against human neutrophil assessed as cell viability at 100 uM after 24 hrs by MTT assay; format: cell-based; outline: as §2

Oc1cc2c(cc1O)C1Cc3cccc(O)c3CN1CC2 (configuration not stated)
Activity [1]: Non-toxic | Activity [2]: Non-toxic | Ki (D(1A) dopamine receptor; read-out: Ki): 3780 nM | Ki (D(1A) dopamine receptor; read-out: pKi (converted)): 3470 nM | Ki (D(2) dopamine receptor; read-out: Ki): 93 nM | Ki (D(2) dopamine receptor; read-out: pKi (converted)): 85.1 nM | Activity [3]: Non-toxic

Oc1ccc2c(c1)CC1c3cc4c(cc3CCN1C2)OCO4 (configuration not stated)
Ki (D(1A) dopamine receptor; read-out: Ki): 33000 nM | Ki (D(1A) dopamine receptor; read-out: pKi (converted)): 32400 nM | Ratio Ki (Rattus norvegicus): 4.4 | Ki (D(2) dopamine receptor; read-out: Ki): 7510 nM | Ki (D(2) dopamine receptor; read-out: pKi (converted)): 6920 nM | Activity [4]: Non-toxic

COc1ccc2c(c1)CC1c3cc(OC)c(OC)cc3CCN1C2 (configuration not stated)
Ki (D(1A) dopamine receptor; read-out: Ki): 4310 nM | Ki (D(1A) dopamine receptor; read-out: pKi (converted)): 4170 nM | Ratio Ki (Rattus norvegicus): 0.5 | Ki (D(2) dopamine receptor; read-out: Ki): 8540 nM | Ki (D(2) dopamine receptor; read-out: pKi (converted)): 5130 nM | Activity [4]: Non-toxic

Oc1ccc2c(c1)CC1c3cc(O)c(O)cc3CCN1C2 (configuration not stated)
Activity [5]: Non-toxic | Ki (D(1A) dopamine receptor; read-out: Ki): 2960 nM | Ki (D(1A) dopamine receptor; read-out: pKi (converted)): 2630 nM | Ratio Ki (Rattus norvegicus): 7.5 | Ki (D(2) dopamine receptor; read-out: Ki): 396 nM | Ki (D(2) dopamine receptor; read-out: pKi (converted)): 389 nM

Oc1ccc2c(c1)CC1c3cc(O)c(Cl)cc3CCN1C2 (configuration not stated)
Activity [6]: Non-toxic | Ki (D(1A) dopamine receptor; read-out: Ki): 107 nM | Ratio Ki (Rattus norvegicus): 0.6 | Ki (D(2) dopamine receptor; read-out: Ki): 188 nM

COc1ccc2c(c1)CC1c3cc(OCc4ccccc4)c(OCc4ccccc4)cc3CCN1C2 (configuration not stated)
Ki (D(1A) dopamine receptor; read-out: Ki): 40600 nM | Ratio Ki (Rattus norvegicus): 1 | Ki (D(2) dopamine receptor; read-out: Ki): 40900 nM | Ki (D(2) dopamine receptor; read-out: pKi (converted)): 41700 nM | Activity [7]: Non-toxic

COc1ccc2c(c1)CC1c3cc(O)c(O)cc3CCN1C2 (configuration not stated)
Activity [1]: Non-toxic | Activity [2]: Non-toxic | Ki (D(1A) dopamine receptor; read-out: Ki): 1110 nM | Ki (D(1A) dopamine receptor; read-out: pKi (converted)): 955 nM | Ratio Ki (Rattus norvegicus): 14.2 | Ki (D(2) dopamine receptor; read-out: Ki): 78 nM | Ki (D(2) dopamine receptor; read-out: pKi (converted)): 74.1 nM | Activity [3]: Non-toxic

Oc1cccc2c1CN1CCc3cc4c(cc3C1C2)OCO4 (configuration not stated)
Activity [1]: Non-toxic | Activity [2]: Non-toxic | Ki (D(1A) dopamine receptor; read-out: Ki): 344 nM | Ki (D(1A) dopamine receptor; read-out: pKi (converted)): 339 nM | Ratio Ki (Rattus norvegicus): 10 | Ki (D(2) dopamine receptor; read-out: Ki): 35 nM | Ki (D(2) dopamine receptor; read-out: pKi (converted)): 28.2 nM | Activity [3]: Non-toxic

COc1cc2c(cc1OC)C1Cc3cccc(OC)c3CN1CC2 (configuration not stated)
Activity [5]: Non-toxic | Ki (D(1A) dopamine receptor; read-out: Ki): 3930 nM | Ki (D(1A) dopamine receptor; read-out: pKi (converted)): 3630 nM | Ratio Ki (Rattus norvegicus): 10 | Ki (D(2) dopamine receptor; read-out: Ki): 393 nM | Ki (D(2) dopamine receptor; read-out: pKi (converted)): 363 nM

COc1ccc2c(c1)CC1c3cc4c(cc3CCN1C2)OCO4 (configuration not stated)
Activity [5]: Non-toxic | Ki (D(1A) dopamine receptor; read-out: Ki): 2370 nM | Ki (D(1A) dopamine receptor; read-out: pKi (converted)): 1700 nM | Ratio Ki (Rattus norvegicus): 1.8 | Ki (D(2) dopamine receptor; read-out: Ki): 1330 nM | Ki (D(2) dopamine receptor; read-out: pKi (converted)): 1150 nM

COc1ccc2c(c1)CC1c3cc(OC)c(Cl)cc3CCN1C2 (configuration not stated)
Activity [5]: Non-toxic | Ki (D(1A) dopamine receptor; read-out: Ki): 1810 nM | Ki (D(1A) dopamine receptor; read-out: pKi (converted)): 1740 nM | Ratio Ki (Rattus norvegicus): 0.9 | Ki (D(2) dopamine receptor; read-out: Ki): 2050 nM

From ChEMBL document CHEMBL2424523, “2,3,9- and 2,3,11-trisubstituted tetrahydroprotoberberines as D2 dopaminergic ligands” (Eur J Med Chem, 2013)
